Source: ChEMBL document CHEMBL4033781 (J Med Chem, 2018)
pIC50: −log10 of the molar value. The source made the active and inactive calls. The calls are words filed in the database; no cut-off is given here.

Columns and labels:
[1] = target: N+/K+ ATPase alpha-4/beta-1 (Rattus norvegicus, UniProt Q64541); experiment: Inhibition of recombinant rat Na+/K+-ATPase alpha4/beta1 expressed in baculovirus infected insect Sf9 cell membranes using [gamma-32P]ATP as substrate preincubated for 10 mins followed by substrate addition measured after 30 mins in presence of Na+, K+ and Mg2+ by liquid scintillation counting
Sequence of N+/K+ ATPase alpha-4/beta-1 (Q64541 whole entry, other chains not shown, canonical isoform): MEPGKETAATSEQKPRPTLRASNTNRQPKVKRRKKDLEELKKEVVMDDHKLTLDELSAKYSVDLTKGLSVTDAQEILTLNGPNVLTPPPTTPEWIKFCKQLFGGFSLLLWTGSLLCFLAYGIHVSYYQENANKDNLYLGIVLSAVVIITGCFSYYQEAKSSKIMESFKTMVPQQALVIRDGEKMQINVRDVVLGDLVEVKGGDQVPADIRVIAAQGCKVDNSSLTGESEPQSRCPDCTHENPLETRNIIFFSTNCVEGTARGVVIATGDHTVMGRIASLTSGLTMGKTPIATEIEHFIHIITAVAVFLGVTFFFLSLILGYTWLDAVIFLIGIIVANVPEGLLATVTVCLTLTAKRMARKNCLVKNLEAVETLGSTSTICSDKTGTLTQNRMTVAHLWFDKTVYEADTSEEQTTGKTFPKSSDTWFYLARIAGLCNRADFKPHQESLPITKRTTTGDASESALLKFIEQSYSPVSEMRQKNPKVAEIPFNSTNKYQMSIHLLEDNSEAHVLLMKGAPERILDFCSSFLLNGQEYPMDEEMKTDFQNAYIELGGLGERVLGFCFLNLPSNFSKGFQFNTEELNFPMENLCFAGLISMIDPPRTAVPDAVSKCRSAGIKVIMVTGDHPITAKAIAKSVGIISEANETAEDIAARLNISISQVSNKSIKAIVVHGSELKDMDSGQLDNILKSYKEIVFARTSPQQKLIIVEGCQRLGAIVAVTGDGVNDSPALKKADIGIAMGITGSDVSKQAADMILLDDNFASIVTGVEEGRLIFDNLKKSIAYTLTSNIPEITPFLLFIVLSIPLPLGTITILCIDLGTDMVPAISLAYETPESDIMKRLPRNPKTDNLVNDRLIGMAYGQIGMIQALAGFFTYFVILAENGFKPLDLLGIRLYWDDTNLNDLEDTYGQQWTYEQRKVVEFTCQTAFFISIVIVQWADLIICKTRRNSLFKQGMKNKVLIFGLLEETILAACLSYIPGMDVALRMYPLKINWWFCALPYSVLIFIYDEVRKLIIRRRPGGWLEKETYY
In short: (§1)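 Rat α/β1 isoforms were expressed in baculovirus-infected Sf9 cells (72 h, 27 °C), washed in 10 mM imidazole-HCl pH 7.5 with 1 mM EGTA, and homogenised. Homogenates were assayed in 120 mM NaCl, 30 mM KCl, 3 mM MgCl₂, 0.2 mM EGTA and 30 mM Tris-HCl pH 7.4. Reactions were started with 2 mM γ[³²P]-ATP (final) and run 30 min at 37 °C. Released ³²Pi was extracted as phosphomolybdate into isobutanol and scintillation counted. IC50 came from single-site dose–response fits.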

[2] = target: Na+/K+ ATPase alpha-1/beta-1 (Rattus norvegicus, UniProt P06685+P07340); experiment: Inhibition of recombinant rat Na+/K+-ATPase alpha1/beta1 expressed in baculovirus infected insect Sf9 cell membranes using [gamma-32P]ATP as substrate preincubated for 20 mins followed by substrate addition measured after 30 mins by liquid scintillation counting
In short: as §1, with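 “counted. Activity was taken as the 1 mM ouabain-sensitive fraction.” for “counted.”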

[3] = target: T1, Voltage-gated inwardly rectifying potassium channel KCNH2 (Homo sapiens, UniProt Q12809); experiment: Displacement of Tracer Red from human ERG expressed in cell membranes up to 60 uM by fluorescence polarization assay
T1 sequence (Q12809 whole entry): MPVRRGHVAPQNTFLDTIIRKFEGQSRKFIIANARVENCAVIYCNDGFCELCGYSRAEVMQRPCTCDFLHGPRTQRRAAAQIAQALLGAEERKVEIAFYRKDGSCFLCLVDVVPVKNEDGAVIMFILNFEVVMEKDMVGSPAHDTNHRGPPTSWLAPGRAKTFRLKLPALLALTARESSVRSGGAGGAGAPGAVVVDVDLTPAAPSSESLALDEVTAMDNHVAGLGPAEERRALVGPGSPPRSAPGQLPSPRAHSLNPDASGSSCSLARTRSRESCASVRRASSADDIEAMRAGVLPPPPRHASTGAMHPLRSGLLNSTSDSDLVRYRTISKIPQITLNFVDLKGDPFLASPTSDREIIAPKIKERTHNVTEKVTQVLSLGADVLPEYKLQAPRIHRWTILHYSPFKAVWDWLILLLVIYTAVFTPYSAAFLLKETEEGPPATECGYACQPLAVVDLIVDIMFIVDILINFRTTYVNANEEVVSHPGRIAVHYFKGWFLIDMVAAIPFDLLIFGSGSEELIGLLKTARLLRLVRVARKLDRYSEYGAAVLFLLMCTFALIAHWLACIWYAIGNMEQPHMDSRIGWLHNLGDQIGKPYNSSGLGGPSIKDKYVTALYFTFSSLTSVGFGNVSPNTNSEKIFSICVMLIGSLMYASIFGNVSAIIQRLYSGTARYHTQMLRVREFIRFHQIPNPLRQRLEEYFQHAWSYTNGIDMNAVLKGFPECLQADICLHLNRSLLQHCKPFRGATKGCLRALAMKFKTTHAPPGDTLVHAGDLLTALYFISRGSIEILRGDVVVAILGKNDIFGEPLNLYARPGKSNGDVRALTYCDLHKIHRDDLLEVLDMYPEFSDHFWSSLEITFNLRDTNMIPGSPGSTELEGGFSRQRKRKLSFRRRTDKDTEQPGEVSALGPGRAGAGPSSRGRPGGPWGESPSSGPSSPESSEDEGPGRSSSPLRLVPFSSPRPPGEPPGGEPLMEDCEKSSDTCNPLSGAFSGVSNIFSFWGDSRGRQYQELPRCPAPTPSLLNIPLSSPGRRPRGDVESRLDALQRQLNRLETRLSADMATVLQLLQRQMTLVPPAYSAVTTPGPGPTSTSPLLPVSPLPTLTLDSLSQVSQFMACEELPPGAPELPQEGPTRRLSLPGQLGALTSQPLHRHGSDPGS
In short: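 Competitive fluorescence polarization displacement of a fluorescently tagged hERG ligand used membranes from cells stably expressing hERG. Compounds were tested up to 60 μM.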

[4] = target: Na+/K+ ATPase alpha-2/beta-1 (Rattus norvegicus, UniProt P06686+P07340); experiment: Inhibition of recombinant rat Na+/K+-ATPase alpha2/beta1 expressed in baculovirus infected insect Sf9 cell membranes using [gamma-32P]ATP as substrate preincubated for 20 mins followed by substrate addition measured after 30 mins by liquid scintillation counting; in short: as §1
[5] = target: Na+/K+ ATPase alpha-3/beta-1 (Rattus norvegicus, UniProt P06687+P07340); experiment: Inhibition of recombinant rat Na+/K+-ATPase alpha3/beta1 expressed in baculovirus infected insect Sf9 cell membranes using [gamma-32P]ATP as substrate preincubated for 20 mins followed by substrate addition measured after 30 mins by liquid scintillation counting; in short: as §1
[6] = target: Sodium/potassium-transporting ATPase subunit alpha-4 (Rattus norvegicus) (UniProt Q64541); experiment: Inhibition of Na+/K+-ATPase alpha4 in Long Evans rat cauda epididymis sperm assessed as reduction in sperm progressive motility at 10^-12 to 10^-4 M after 1 hr by SYTO staining based microscopic method
Sequence of Sodium/potassium-transporting ATPase subunit alpha-4 (Rattus norvegicus) (Q64541 whole entry): as the sequence (Q64541 whole entry, other chains not shown, canonical isoform) above

[7] = target: Sodium/potassium-transporting ATPase subunit alpha-4 (Rattus norvegicus) (UniProt Q64541); experiment: Inhibition of Na+/K+-ATPase alpha4 in Long Evans rat cauda epididymis sperm assessed as reduction in sperm straight line velocity at 10^-12 to 10^-4 M after 1 hr by SYTO staining based microscopic method
[8] = target: Sodium/potassium-transporting ATPase subunit alpha-4 (Rattus norvegicus) (UniProt Q64541); experiment: Inhibition of Na+/K+-ATPase alpha4 in Long Evans rat cauda epididymis sperm assessed as reduction in sperm curvilinear velocity at 10^-12 to 10^-4 M after 1 hr by SYTO staining based microscopic method
[9] = target: Sodium/potassium-transporting ATPase subunit alpha-4 (Rattus norvegicus) (UniProt Q64541); experiment: Inhibition of Na+/K+-ATPase alpha4 in Long Evans rat cauda epididymis sperm assessed as reduction in sperm average path velocity at 10^-12 to 10^-4 M after 1 hr by SYTO staining based microscopic method
[10] = target: Sodium/potassium-transporting ATPase subunit alpha-4 (Rattus norvegicus) (UniProt Q64541); experiment: Inhibition of Na+/K+-ATPase alpha4 in Long Evans rat cauda epididymis sperm assessed as reduction in sperm average path linearity at 10^-12 to 10^-4 M after 1 hr by SYTO staining based microscopic method
[11] = target: Sodium/potassium-transporting ATPase subunit alpha-4 (Rattus norvegicus) (UniProt Q64541); experiment: Inhibition of Na+/K+-ATPase alpha4 in Long Evans rat cauda epididymis sperm assessed as reduction in sperm beat cross frequency at 10^-12 to 10^-4 M after 1 hr by SYTO staining based microscopic method
[12] = target: Sodium/potassium-transporting ATPase subunit alpha-4 (Rattus norvegicus) (UniProt Q64541); experiment: Inhibition of Na+/K+-ATPase alpha4 in Long Evans rat cauda epididymis sperm assessed as reduction in sperm motility at 10^-8 M preincubated for 1 hr followed by compound washout measured up to 2 hrs by SYTO staining based microscopic method
In short: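 Rat cauda epididymal sperm in modified Tyrode's medium were treated with or without compound. Motility was measured by SYTO 21/CASA before and after three washes in modified Tyrode's medium, at times up to 2 h. Values are mean ± SEM of three determinations.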

MCF7 = experiment: Antiproliferative activity against human MCF7 cells up to 100 uM after 72 hrs by AlamarBlue assay; format: cell-based; details: mcf7, 72 h
[13] = target: Sodium/potassium-transporting ATPase subunit alpha-4 (Rattus norvegicus) (UniProt Q64541); experiment: Inhibition of Na+/K+-ATPase alpha4 in Long Evans rat cauda epididymis sperm assessed as reduction in total sperm motility at 10^-12 to 10^-4 M after 1 hr by SYTO staining based microscopic method
[14] = target: T1, Voltage-gated inwardly rectifying potassium channel KCNH2; experiment: Displacement of Tracer Red from human ERG expressed in cell membranes by fluorescence polarization assay
In short: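 Competitive fluorescence polarization binding assay using membranes from cells stably expressing hERG, measuring displacement of a fluorescently tagged hERG ligand. Test compounds were run at concentrations up to 60 μM.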

COCO[C@@H]1[C@H]2OC(C)(C)O[C@H]2[C@H](O[C@H]2C[C@H]3OC(C)(C)OC[C@]34[C@@H]3[C@@H](CC[C@]4(O)C2)[C@@]2(O)CC[C@H](C(O)c4cn(Cc5ccc(F)cc5)nn4)[C@@]2(C)C[C@H]3OCOC)O[C@H]1C (mixture of isomers)
pIC50 [1]: 7.15 to 7.92

COCO[C@@H]1[C@H]2OC(C)(C)O[C@H]2[C@H](O[C@H]2C[C@H]3OC(C)(C)OC[C@]34[C@@H]3[C@@H](CC[C@]4(O)C2)[C@@]2(O)CC[C@H](CO)[C@@]2(C)C[C@H]3OCOC)O[C@H]1C
pIC50 [2]: < 4.00 | inhibition (INH) [3]: Not Active | pIC50 [4]: < 4.00 | pIC50 [5]: < 4.00 | inhibition [6]: Active | inhibition [7]: Active | inhibition [8]: Active | inhibition [9]: Active | inhibition [10]: Active | inhibition [11]: Active | inhibition [12]: Active | Activity (MCF7): Non-Toxic | inhibition [13]: Active

C[C@]12C[C@@H](O)[C@H]3[C@@H](CC[C@]4(O)C[C@@H](O)C[C@@H](O)[C@]34CO)[C@@]1(O)CC[C@@H]2c1cn(Cc2ccc(F)cc2)nn1
pIC50 [1]: 7.31 to 7.49

C[C@@H]1O[C@@H](O[C@H]2C[C@@H](O)[C@]3(CO)[C@H]4[C@H](O)C[C@]5(C)[C@@H](C(O)c6cn(Cc7ccc(F)cc7)nn6)CC[C@]5(O)[C@@H]4CC[C@]3(O)C2)[C@H](O)[C@H](O)[C@H]1O (mixture of isomers)
pIC50 [1]: 7.36 to 7.89

COCO[C@@H]1[C@H]2OC(C)(C)O[C@H]2[C@H](O[C@H]2C[C@H]3OC(C)(C)OC[C@]34[C@@H]3[C@@H](CC[C@]4(O)C2)[C@@]2(O)CC[C@H](C#N)[C@@]2(C)C[C@H]3OCOC)O[C@H]1C
pIC50 [1]: 7.21 to 7.48

COCO[C@H]1C[C@H]2OC(C)(C)OC[C@]23[C@@H]2[C@@H](CC[C@]3(O)C1)[C@@]1(OCOC)CC[C@H](c3cn(Cc4ccccc4)nn3)[C@@]1(C)C[C@H]2OCOC
pIC50 [1]: 8.16 to 8.30

C[C@@H]1O[C@@H](O[C@H]2C[C@H]3OC(C)(C)OC[C@]34[C@H]3[C@H](O)C[C@]5(C)[C@@H](C6=CC(=O)OC6)CC[C@]5(O)[C@@H]3CC[C@]4(O)C2)[C@@H]2OC(C)(C)O[C@@H]2[C@H]1O
pIC50 [1]: 8.37 to 8.40

COCO[C@H]1C[C@H]2OC(C)(C)OC[C@]23[C@@H]2[C@@H](CC[C@]3(O)C1)[C@@]1(OCOC)CC[C@H](C(O)C(F)(F)F)[C@@]1(C)C[C@H]2OCOC (mixture of isomers)
pIC50 [1]: 5.23 to 5.25

COc1ccc(-c2cn(C[C@H]3CC[C@]4(O)[C@@H]5CC[C@]6(O)C[C@@H](O)C[C@@H](O)[C@]6(CO)[C@H]5[C@H](O)C[C@]34C)nn2)cc1
pIC50 [1]: 4.41 to 4.82

COCO[C@@H]1[C@H]2OC(C)(C)O[C@H]2[C@H](O[C@H]2C[C@H]3OC(C)(C)OC[C@]34[C@@H]3[C@@H](CC[C@]4(O)C2)[C@@]2(O)CC[C@H](C(O)CO)[C@@]2(C)C[C@H]3OCOC)O[C@H]1C (mixture of isomers)
pIC50 [1]: 5.43 to 5.68

COCO[C@@H]1[C@H]2OC(C)(C)O[C@H]2[C@H](O[C@H]2C[C@H]3OC(C)(C)OC[C@]34[C@@H]3[C@@H](CC[C@]4(O)C2)[C@@]2(O)CC[C@H](C=O)[C@@]2(C)C[C@H]3OCOC)O[C@H]1C
pIC50 [1]: 8.15 to 8.31

C[C@]12C[C@@H](O)[C@H]3[C@@H](CC[C@]4(O)C[C@@H](O)C[C@@H](O)[C@]34CO)[C@@]1(O)CC[C@@H]2c1cn(Cc2ccc(Cl)cc2)nn1
pIC50 [1]: 7.37 to 7.49

C[C@@H]1O[C@@H](O[C@H]2C[C@@H](O)[C@]3(CO)[C@H]4[C@H](O)C[C@]5(C)[C@@H](C(O)c6cn(Cc7ccccc7)nn6)CC[C@]5(O)[C@@H]4CC[C@]3(O)C2)[C@H](O)[C@H](O)[C@H]1O (mixture of isomers)
pIC50 [1]: 5.82 to 5.92

C[C@@H]1O[C@@H](O[C@H]2C[C@@H](O)[C@]3(CO)[C@H]4[C@H](O)C[C@]5(C)[C@@H](C6=CC(=O)OC6)CC[C@]5(O)[C@@H]4CC[C@]3(O)C2)[C@H](O)[C@H](O)[C@H]1O [OUABAIN]
pIC50 [14]: 5.24

COCO[C@H]1C[C@H]2OC(C)(C)OC[C@]23[C@@H]2[C@@H](CC[C@]3(O)C1)[C@@]1(OCOC)CC[C@H](C(=O)O)[C@@]1(C)C[C@H]2OCOC
pIC50 [1]: 7.11 to 7.41

COCO[C@H]1C[C@H]2OC(C)(C)OC[C@]23[C@@H]2[C@@H](CC[C@]3(O)C1)[C@@]1(OCOC)CC[C@H](/C=N/O)[C@@]1(C)C[C@H]2OCOC
pIC50 [1]: 8.54 to 8.85

COCO[C@H]1C[C@H]2OC(C)(C)OC[C@]23[C@@H]2[C@@H](CC[C@]3(O)C1)[C@@]1(OCOC)CC[C@H](C#N)[C@@]1(C)C[C@H]2OCOC
pIC50 [1]: 4.43 to 4.80

C#CC(O)[C@H]1CC[C@]2(OCOC)[C@@H]3CC[C@]4(O)C[C@@H](OCOC)C[C@H]5OC(C)(C)OC[C@]54[C@H]3[C@H](OCOC)C[C@]12C (mixture of isomers)
pIC50 [1]: 7.22 to 8.00

COCO[C@H]1C[C@H]2OC(C)(C)OC[C@]23[C@@H]2[C@@H](CC[C@]3(O)C1)[C@@]1(OCOC)CC[C@H](CO)[C@@]1(C)C[C@H]2OCOC
pIC50 [2]: < 4.00 | inhibition (INH) [3]: Not Active | pIC50 [4]: 5.18 | pIC50 [5]: < 4.00 | inhibition [6]: Active | inhibition [7]: Active | inhibition [8]: Active | inhibition [9]: Active | inhibition [10]: Active | inhibition [11]: Active | inhibition [12]: Active | Activity (MCF7): Non-Toxic | inhibition [13]: Active
